Measurements taken from ChEMBL document CHEMBL3611977, “Synthesis, pharmacological evaluation and docking studies of pyrrole structure-based CB2 receptor antagonists” (Eur J Med Chem, 2015).
pIC50, pKi: −log10 of the molar value. Active and inactive are the calls of the source. The calls are words filed in the database; no cut-off is given here.

Experiments:
Cannabinoid receptor 2 [1] = biological target: T1, Cannabinoid receptor 2 (Homo sapiens, UniProt P34972); experiment: Displacement of [3H]-CP55940 from human CB2 receptor transfected in HEK293EBNA cell membranes after 90 mins by liquid scintillation counting analysis; design: species or system HEK293-EBNA
How it was run: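 Human CB2-transfected HEK293EBNA membranes (about 0.18 mg/mL protein) in Tris-HCl with EDTA, MgCl₂ and fatty-acid-free BSA, pH 7.4. Compounds were pre-screened at a single concentration, with full curves only if displacement exceeded 50%. Ki from iterative curve fitting, three independent experiments in triplicate.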

Cannabinoid receptor 1 = Cannabinoid receptor 1 (Homo sapiens, UniProt P21554); experiment: Displacement of [3H]-CP55940 from human CB1 receptor transfected in HEK293EBNA cell membranes after 90 mins by liquid scintillation counting analysis; design: species or system HEK293-EBNA
[2] = biological target: Cannabinoid receptor 2 (Mus musculus) (UniProt P47936); conditions: BV-2, 10 uM
[3] = biological target: Cannabinoid receptor 2 (Mus musculus) (UniProt P47936); experiment: Antagonist/inverse agonist activity at CB2 receptor in mouse BV-2 cells assessed as inhibition of WIN55,212-2-mediated attenuation of LPS-induced PGE2 release at 10 fold Ki after 16 hrs by ELISA immunoassay; type: cell-based
How it was run: (§1)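 Mouse BV-2 microglia plated at 5 × 10⁵ cells/well on poly-L-ornithine and grown overnight in DMEM with 10% FBS at 37 °C and 5% CO₂. The medium was switched to 1% FBS 1 h before treatment. Cells were then given LPS (E. coli 055:B5) for 16 h, alone or with test compound, and PGE2 release was measured. Data were analysed by one-way ANOVA.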

[4] = biological target: Cannabinoid receptor 2 (Mus musculus) (UniProt P47936); experiment: Antagonist/inverse agonist activity at CB2 receptor in mouse BV-2 cells assessed as LPS-induced PGE2 relaese at 10 fold Ki after 16 hrs by ELISA immunoassay; type: cell-based; how it was run: as §1
Cannabinoid receptor 2 [5] = biological target: T1, Cannabinoid receptor 2; experiment: Antagonist/inverse agonist activity at human CB2 receptor transfected in Chem4 cell membranes after 30 mins by [35S]-GTPgammaS binding assay; type: functional
How it was run: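 Purchased CB2R-containing membranes in 20 mM HEPES with 100 mM NaCl and 10 mM MgCl₂, pH 7.4. Compound was added from 10⁻¹¹ to 10⁻⁵ M together with 30 nM CP55,940 and incubated 30 min at 30 °C. Non-specific signal was defined with unlabelled GTPγS. The reaction was stopped by GF/C filtration with phosphate-buffer washes, then scintillation counting.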

[6] = biological target: Cannabinoid receptor 2 (Mus musculus) (UniProt P47936); experiment: Antagonist/inverse agonist activity at CB2 receptor in mouse BV-2 cells assessed as LPS-induced PGE2 relaese at 10 fold Ki after 16 hrs by ELISA immunoassay in presence of CB2R antagonist SR144528; type: cell-based; how it was run: as §1

T1 sequence (P34972 whole entry): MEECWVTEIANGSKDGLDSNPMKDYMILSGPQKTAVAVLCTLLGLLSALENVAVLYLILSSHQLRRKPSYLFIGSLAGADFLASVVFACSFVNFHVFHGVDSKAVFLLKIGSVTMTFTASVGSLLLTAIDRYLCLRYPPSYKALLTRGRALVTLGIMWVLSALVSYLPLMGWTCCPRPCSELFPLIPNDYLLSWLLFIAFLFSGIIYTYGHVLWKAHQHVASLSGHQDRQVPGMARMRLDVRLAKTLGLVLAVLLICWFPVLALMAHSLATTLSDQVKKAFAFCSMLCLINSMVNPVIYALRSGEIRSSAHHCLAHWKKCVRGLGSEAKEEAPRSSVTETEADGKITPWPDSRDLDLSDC
Chain of Cannabinoid receptor 2 (Mus musculus) (P47936 whole entry): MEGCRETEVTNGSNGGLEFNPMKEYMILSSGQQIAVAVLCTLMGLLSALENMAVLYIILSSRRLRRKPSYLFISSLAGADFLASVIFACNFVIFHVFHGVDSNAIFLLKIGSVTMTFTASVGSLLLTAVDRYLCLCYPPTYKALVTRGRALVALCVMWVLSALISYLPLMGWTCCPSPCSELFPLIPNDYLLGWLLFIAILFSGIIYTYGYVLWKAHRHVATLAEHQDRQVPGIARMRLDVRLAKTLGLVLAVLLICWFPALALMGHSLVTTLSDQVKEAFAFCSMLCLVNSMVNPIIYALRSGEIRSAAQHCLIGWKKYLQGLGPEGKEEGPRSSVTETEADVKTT
Chain of Cannabinoid receptor 1 (P21554 whole entry): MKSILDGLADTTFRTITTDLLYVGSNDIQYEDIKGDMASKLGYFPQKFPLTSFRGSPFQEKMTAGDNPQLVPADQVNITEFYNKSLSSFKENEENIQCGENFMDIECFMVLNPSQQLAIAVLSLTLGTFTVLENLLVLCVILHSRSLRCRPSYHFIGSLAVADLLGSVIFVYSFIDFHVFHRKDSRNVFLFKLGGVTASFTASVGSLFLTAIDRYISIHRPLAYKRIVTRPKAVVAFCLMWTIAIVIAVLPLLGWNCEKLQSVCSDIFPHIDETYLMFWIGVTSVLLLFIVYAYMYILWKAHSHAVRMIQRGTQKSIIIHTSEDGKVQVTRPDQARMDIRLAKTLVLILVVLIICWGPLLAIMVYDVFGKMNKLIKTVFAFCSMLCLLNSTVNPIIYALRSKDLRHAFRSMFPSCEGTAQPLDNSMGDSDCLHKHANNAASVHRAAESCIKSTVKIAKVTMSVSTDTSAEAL

Compound | pKi (Cannabinoid receptor 2 [1]) | pKi (Cannabinoid receptor 1) | other results
Cc1ccc(Cn2cc(C(=O)N[C@@H]3C[C@@H]4C[C@H]([C@H]3C)C4(C)C)cc2-c2ccc(Cl)c(C)c2)cc1 | < 5.30 | – | –
Cc1ccc(Cn2cc(C(=O)N[C@H]3C[C@@H](C)CC[C@@H]3C(C)C)cc2-c2ccc(Cl)c(C)c2)cc1 | 5.96 | < 5.30 | –
Cc1ccc(Cn2cc(C(=O)N3CCN(c4ccccc4Cl)CC3)cc2-c2ccc(Cl)c(C)c2)cc1 | 5.77 | < 5.30 | –
Cc1ccc(Cn2nc(C(=O)N[C@@H]3C(C)(C)[C@@H]4CC[C@@]3(C)C4)cc2-c2ccc(Cl)c(C)c2)cc1 | – | – | inhibition [2]: Active
Cc1ccc(Cn2cc(C(=O)Nc3cccc4ccccc34)cc2-c2ccc(Cl)c(C)c2)cc1 | < 5.30 | < 5.30 | –
Cc1ccc(Cn2cc(C(=O)NN3CCCCC3)cc2-c2ccc(Cl)c(C)c2)cc1 | < 5.30 | < 5.30 | –
Cc1ccc(Cn2cc(C(=O)NN3CCCCCC3)cc2-c2ccc(Cl)c(C)c2)cc1 | 6.24 | < 5.30 | –
Cc1ccc(Cn2cc(C(=O)N[C@@H](C)C3CCCCC3)cc2-c2ccc(Cl)c(C)c2)cc1 | 6.31 | – | –
Cc1ccc(Cn2cc(C(=O)NC3CCCCC3)cc2-c2ccc(Cl)c(C)c2)cc1 | 6.61 | < 5.30 | –
Cc1ccc(Cn2nc(C(=O)N[C@@H]3CC4CC[C@@]3(C)C4(C)C)cc2-c2ccc(Cl)c(C)c2)cc1 | 8.14 | – | –
Cc1ccc(Cn2cc(C(=O)N[C@@H]3C(C)(C)C4CC[C@@]3(C)C4)cc2-c2ccc(Cl)c(C)c2)cc1 | 8.24 | 5.83 | inhibition [3]: Active; inhibition [4]: Active; pIC50 (Cannabinoid receptor 2 [5]): 6.77; inhibition [6]: Active
Cc1ccc(Cn2cc(CN3CCN(c4ccc(Cl)cc4)CC3)cc2-c2ccc(Cl)c(C)c2)cc1 | < 5.30 | < 5.30 | –
Cc1ccc(Cn2cc(CN3CCN(c4ccc(Cl)c(Cl)c4)CC3)cc2-c2ccc(Cl)c(C)c2)cc1 | < 5.30 | < 5.30 | –
Cc1ccc(Cn2cc(C(=O)N3CCCCC3)cc2-c2ccc(Cl)c(C)c2)cc1 | 6.97 | 5.51 | –
Cc1ccc(Cn2cc(C(=O)NCC34CC5CC(CC(C5)C3)C4)cc2-c2ccc(Cl)c(C)c2)cc1 | < 5.30 | < 5.30 | –
Cc1ccc(Cn2cc(CN[C@@H]3C(C)(C)C4CC[C@@]3(C)C4)cc2-c2ccc(Cl)c(C)c2)cc1 | 6.46 | – | –
Cc1ccc(Cn2cc(C(=O)N[C@@H]3CC4CC[C@@]3(C)C4(C)C)cc2-c2ccc(Cl)c(C)c2)cc1 | 6.79 | 6.43 | –
Cc1ccc(Cn2cc(C(=O)N[C@H](C)C3CCCCC3)cc2-c2ccc(Cl)c(C)c2)cc1 | < 5.30 | < 5.30 | –
Cc1ccc(Cn2cc(C(=O)NC34CC5CC(CC(C5)C3)C4)cc2-c2ccc(Cl)c(C)c2)cc1 | < 5.30 | < 5.30 | –
Cc1ccc(Cn2cc(C(=O)NC[C@@H]3CCC4C[C@@H]3C4(C)C)cc2-c2ccc(Cl)c(C)c2)cc1 | 7.14 | < 5.30 | inhibition [3]: Active; inhibition [4]: Active; pIC50 (Cannabinoid receptor 2 [5]): 5.74; inhibition [6]: Active
Cc1ccc(Cn2cc(C(=O)NN3CCCC3)cc2-c2ccc(Cl)c(C)c2)cc1 | < 5.30 | < 5.30 | –
